The source made the active and inactive calls. The rule behind the calls is not given here.
How the values were obtained:
Rattus norvegicus [1] = experiment: Antihypertensive activity against DOCA-salt induced hypertension in albino rat assessed as reduction in systolic blood pressure at 10 mg/kg, po up to 360 mins by tail-cuff method; assay type: functional, organism-based; parameters: dose 10 mg/kg; conditions: Artery
In short: (§1)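 Rats given DOCA 20 mg/kg s.c. twice weekly in olive oil for 4 weeks, with 1% w/v NaCl as drinking water, reaching systolic 160–180 mm Hg. Rats were trained in restrainer and tail-cuff sessions. Compounds in 0.5% CMC were dosed at 10 mg/kg by oral feeding needle, with vehicle and nifedipine groups. BP was read before dosing and after, with the tail warmed at 37 °C for 2–5 min. Each compound was run three times in one week and readings averaged.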

Rattus norvegicus [2] = experiment: Antihypertensive activity against DOCA-salt induced hypertension in albino rat assessed as reduction in systolic blood pressure at 10 mg/kg, po after 900 mins by tail-cuff method; assay type: functional; conditions: Artery, 15 h; in short: as §1
Rattus norvegicus [3] = experiment: Antihypertensive activity against DOCA-salt induced hypertension in albino rat assessed as reduction in systolic blood pressure at 10 mg/kg, po after 720 mins by tail-cuff method; assay type: functional; conditions: Artery, 12 h; in short: as §1
Rattus norvegicus [4] = experiment: Antihypertensive activity against DOCA-salt induced hypertension in albino rat assessed as reduction in systolic blood pressure at 10 mg/kg, po after 600 mins by tail-cuff method; assay type: functional; conditions: Artery, 10 h; in short: as §1
Rattus norvegicus [5] = experiment: Antihypertensive activity against DOCA-salt induced hypertension in albino rat assessed as reduction in systolic blood pressure at 10 mg/kg, po after 360 mins by tail-cuff method; assay type: functional; conditions: Artery, 6 h; in short: as §1
Rattus norvegicus [6] = experiment: Antihypertensive activity against DOCA-salt induced hypertension in albino rat assessed as reduction in systolic blood pressure at 10 mg/kg, po after 300 mins by tail-cuff method; assay type: functional; conditions: Artery, 5 h; in short: as §1
Rattus norvegicus [7] = experiment: Antihypertensive activity against DOCA-salt induced hypertension in albino rat assessed as reduction in systolic blood pressure at 10 mg/kg, po after 240 mins by tail-cuff method; assay type: functional; conditions: Artery, 4 h; in short: as §1
Rattus norvegicus [8] = experiment: Antihypertensive activity against DOCA-salt induced hypertension in albino rat assessed as reduction in systolic blood pressure at 10 mg/kg, po after 180 mins by tail-cuff method; assay type: functional; conditions: Artery, 3 h; in short: as §1
Rattus norvegicus [9] = experiment: Antihypertensive activity against DOCA-salt induced hypertension in albino rat assessed as reduction in systolic blood pressure at 10 mg/kg, po after 120 mins by tail-cuff method; assay type: functional; conditions: Artery, 2 h; in short: as §1
Rattus norvegicus [10] = experiment: Antihypertensive activity against DOCA-salt induced hypertension in albino rat assessed as reduction in systolic blood pressure at 10 mg/kg, po after 60 mins by tail-cuff method; assay type: functional; conditions: Artery, 1 h; in short: as §1
Rattus norvegicus [11] = experiment: Antihypertensive activity against DOCA-salt induced hypertension in albino rat assessed as reduction in systolic blood pressure at 10 mg/kg, po after 30 mins by tail-cuff method; assay type: functional; conditions: Artery, 0.5 h; in short: as §1
Rattus norvegicus [12] = experiment: Antihypertensive activity against DOCA-salt induced hypertension in albino rat assessed as reduction in systolic blood pressure at 10 mg/kg, po after 15 mins by tail-cuff method; assay type: functional; conditions: Artery, 0.25 h; in short: as §1

COc1ccc(C2N=C(SCc3ccc(F)cc3)NC(C)=C2C(=O)Nc2ccc(Br)cc2)cc1 (configuration not stated)
Activity (Rattus norvegicus [1]): Active | inhibition in vivo at 10 mg/kg (Rattus norvegicus [2]): 15.4% | inhibition in vivo at 10 mg/kg (Rattus norvegicus [3]): 19.1% | inhibition in vivo at 10 mg/kg (Rattus norvegicus [4]): 24.1% | inhibition in vivo at 10 mg/kg (Rattus norvegicus [5]): 33.5% | inhibition in vivo at 10 mg/kg (Rattus norvegicus [6]): 26.2% | inhibition in vivo at 10 mg/kg (Rattus norvegicus [7]): 22.1% | inhibition in vivo at 10 mg/kg (Rattus norvegicus [8]): 17% | inhibition in vivo at 10 mg/kg (Rattus norvegicus [9]): 12.9% | inhibition in vivo at 10 mg/kg (Rattus norvegicus [10]): 8.7% | inhibition in vivo at 10 mg/kg (Rattus norvegicus [11]): 6.2% | inhibition in vivo at 10 mg/kg (Rattus norvegicus [12]): 3.6%

Source: ChEMBL document CHEMBL1275301, “Antihypertensive activity of newer 1,4-dihydro-5-pyrimidine carboxamides: synthesis and pharmacological evaluation” (2010)
